From ChEMBL document CHEMBL1933033, “Cytotoxic withanolide constituents of Physalis longifolia” (J Nat Prod, 2011) come the findings set out here.

One assay deals with SK-MEL-28. Kind of assay: Cytotoxicity against human SK-MEL-28 cells after 72 hrs by MTS assay. The conditions noted are these: SK-MEL-28, 72 h. Type of assay: functional, cell-based. In outline: (§1)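 MTS viability assay on HNSCC (JMAR, MDA-1986), melanoma (B16F10, SKMEL-28) and normal fetal fibroblast (MRC-5) cells. Pure compounds tested at ten concentrations from 50 nM to 20 μM. IC50 values derived from the concentration series.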
A general note: Formazan colour is commonly taken as a measure of viable cells.

Assay [1] in a line: Cytotoxicity against human […] cells after 72 hrs by MTS assay. Type of assay: cell-based. In outline: as §1
The test system of another assay is B16-F10. Kind of assay: Cytotoxicity against mouse B16F10 cells after 72 hrs by MTS assay. The conditions noted are these: B16-F10, 72 h. Type of assay: functional, cell-based. In short, it runs like this:
as §1

The nature of assay [2]: Cytotoxicity against human MDA1986 cells after 72 hrs by MTS assay. Type of assay: functional, cell-based. The conditions noted are these: MDA1986, 72 h. In short, it runs like this: as §1
Assay [3] is described as follows: Cytotoxicity against human JMAR cells after 72 hrs by MTS assay. Type of assay: functional, cell-based. In outline:
as §1

For `CC1=C(CO)C(=O)O[C@@H]([C@@H](C)[C@H]2CC[C@H]3[C@@H]4C[C@H]5O[C@]56[C@@H](O)C=CC(=O)[C@]6(CO)[C@H]4CC[C@]23C)C1`, the concentration for half-maximal inhibition (IC50) – broadly, the concentration needed to halve the response being measured – in the assay on SK-MEL-28 is 5.1 µM; in assay [1], above 10 µM; in the assay on B16-F10, above 10 µM; in assay [2] it was 3.3 µM; in assay [3] it was 5.3 µM.
Turning to `CC(=O)OCC1=C(C)C[C@H]([C@@H](C)[C@H]2CC[C@H]3[C@@H]4C[C@H]5O[C@]56[C@@H](OC(C)=O)C=CC(=O)[C@]6(COC(C)=O)[C@H]4CC[C@]23C)OC1=O`, the IC50 with SK-MEL-28 was determined as 0.54 µM; in assay [1] it was 0.58 µM; in the assay with B16-F10, 0.067 µM; in assay [2] it was 0.91 µM; in assay [3] it was 0.16 µM.
Regarding `CC(=O)OCC1=C(C)C[C@H]([C@@H](C)[C@H]2CC[C@H]3[C@@H]4C[C@H]5O[C@]56[C@@H](OC(C)=O)C=CC(=O)[C@]6(CO)[C@H]4CC[C@]23C)OC1=O`, the IC50 amounted to 0.81 µM in the assay with SK-MEL-28; 0.41 µM in assay [1]; 0.098 µM in the assay on B16-F10; 2.2 µM in assay [2]; 0.14 µM in assay [3].
As to `CC(=O)OC[C@]12C(=O)C=C[C@H](OC(C)=O)[C@]13O[C@@H]3C[C@H]1[C@@H]3CC[C@H]([C@H](C)[C@H]4CC(C)=C(C)C(=O)O4)[C@@]3(C)CC[C@@H]12`, the IC50 was determined as 0.27 µM with SK-MEL-28; 0.51 µM in assay [1]; 0.13 µM in the assay on B16-F10; 0.11 µM in assay [2]; 0.24 µM in assay [3].
Taken in the same sequence, the figures for `CC(=O)OC[C@]12C(=O)C=C[C@H](O)[C@]13O[C@@H]3C[C@H]1[C@@H]3CC[C@H]([C@H](C)[C@H]4CC(C)=C(C)C(=O)O4)[C@@]3(C)CC[C@@H]12` were 0.64 µM, 0.16 µM, 0.19 µM, 0.49 µM and 0.12 µM.
Turning to `CC1=C(CO)C(=O)O[C@@H]([C@@H](C)[C@H]2CC[C@H]3[C@@H]4C[C@H]5O[C@]56[C@@H](O)C=CC(=O)[C@]6(CO)[C@H]4[C@@H](O)C[C@]23C)C1`, the IC50 in the assay on SK-MEL-28 was found to be 3 µM; in assay [1], 3.6 µM; with B16-F10 it was 0.49 µM; in assay [2], 2.6 µM; in assay [3], 0.77 µM.
Taken in the same sequence, the figures for `CO[C@H]1CC(=O)[C@]2(C)[C@H]3CC[C@]4(C)[C@@H]([C@H](C)[C@H]5CC(C)=C(CO)C(=O)O5)CC[C@H]4[C@@H]3C[C@H]3O[C@]32[C@H]1O` were above 10 µM, above 10 µM, above 10 µM, above 10 µM and above 10 µM.
For `CC1=C(CO)C(=O)O[C@@H]([C@@H](C)[C@H]2CC[C@H]3[C@@H]4C[C@H]5O[C@]56[C@@H](O)CCC(=O)[C@]6(C)[C@H]4CC[C@]23C)C1` the same measures were above 10 µM, above 10 µM, above 10 µM, above 10 µM and above 10 µM.
In the case of `CC1=C(CO)C(=O)O[C@@H]([C@@H](C)[C@H]2CC[C@H]3[C@@H]4C[C@@H]5O[C@@H]6CC(=O)[C@](C)([C@H]4CC[C@]23C)[C@@]5(O)[C@H]6O)C1`, the IC50 (with SK-MEL-28; in assay [1]; in the assay on B16-F10; in assay [2]; in assay [3]) was above 10 µM throughout.
Turning to `CC1=C(CO)C(=O)O[C@@H]([C@@H](C)[C@H]2CC[C@H]3[C@@H]4C[C@H]5O[C@]56[C@@H](O)[C@@H](OS(=O)(=O)O)CC(=O)[C@]6(C)[C@H]4CC[C@]23C)C1`, the IC50 in the assay on SK-MEL-28 was 5.1 µM; in assay [1] it was 1.4 µM; with B16-F10, 0.18 µM; in assay [2], 0.27 µM; in assay [3] it was 0.48 µM.
Taken in the same sequence, the figures for `CC1=C(CO[C@@H]2O[C@H](CO)[C@@H](O)[C@H](O)[C@H]2O)C(=O)O[C@@H]([C@@H](C)[C@H]2CC[C@H]3[C@@H]4C[C@H]5O[C@]56[C@@H](O)C=CC(=O)[C@]6(C)[C@H]4CC[C@]23C)C1` [SITOINDOSIDE IX] were 8.3 µM, 5.2 µM, 3.7 µM, above 10 µM and 4.2 µM.
For the molecule `CC1=C(CO)C(=O)O[C@@H]([C@@H](C)[C@H]2CC[C@H]3[C@@H]4C[C@H]5O[C@]56[C@@H](O)[C@@H](O)CC(=O)[C@]6(C)[C@H]4CC[C@]23C)C1` [VISCOSALACTONE B], the IC50 (in the assay on SK-MEL-28; in assay [1]; in the assay with B16-F10; in assay [2]; in assay [3]) was above 10 µM in each case.
As for `CC1=C(CO)C(=O)O[C@@H]([C@@H](C)[C@H]2CC[C@H]3[C@@H]4C[C@H]5O[C@]56[C@@H](O)C=CC(=O)[C@]6(C)[C@H]4CC[C@]23C)C1` [WITHAFERIN A], the IC50 stood at 4 µM in the assay on SK-MEL-28; 0.2 µM in assay [1]; 0.29 µM with B16-F10; 0.8 µM in assay [2]; 2 µM in assay [3].
For `CC1=C(C)C(=O)O[C@@H]([C@@H](C)[C@H]2CC[C@H]3[C@@H]4C[C@H]5O[C@]56[C@@H](O)C=CC(=O)[C@]6(CO)[C@H]4CC[C@]23C)C1` [WITHALONGOLIDE B] the same measures were 3.9 µM, 0.4 µM, 0.2 µM, 1.3 µM and 0.17 µM.
Taken in the same sequence, the figures for `CO[C@H]1CC(=O)[C@]2(CO)[C@H]3CC[C@]4(C)[C@@H]([C@H](C)[C@H]5CC(C)=C(CO)C(=O)O5)CC[C@H]4[C@@H]3C[C@H]3O[C@]32[C@H]1O` [WITHALONGOLIDE D] were 9.3 µM, 6.5 µM, 3.2 µM, above 10 µM and 4.7 µM.
Taken in the same sequence, the figures for `CO[C@H]1CC(=O)[C@]2(C)[C@@H]3[C@@H](C[C@H]4O[C@]42[C@H]1O)[C@@H]1CC[C@H]([C@H](C)[C@H]2CC(C)=C(CO)C(=O)O2)[C@@]1(C)C[C@@H]3O` [WITHALONGOLIDE E] were above 10 µM, 7.3 µM, 5.6 µM, 8.3 µM and above 10 µM.
With `CC1=C(CO)C(=O)O[C@@H]([C@@H](C)[C@H]2CC[C@H]3[C@@H]4CC=C5C=CC(=O)[C@]5(C)[C@H]4CC[C@]23C)C1` [WITHALONGOLIDE F], the IC50 (with SK-MEL-28; in assay [1]; with B16-F10; in assay [2]; in assay [3]) was above 10 µM each time.
In the case of `CC1=C(CO)C(=O)O[C@@H]([C@@H](C)[C@H]2CC[C@H]3[C@@H]4C[C@H]5O[C@]56[C@@H](O)[C@@H](OS(=O)(=O)O)CC(=O)[C@]6(CO)[C@H]4CC[C@]23C)C1` [WITHALONGOLIDE G], the IC50 came to 4.8 µM in the assay on SK-MEL-28; 3.3 µM in assay [1]; 1.3 µM in the assay with B16-F10; 2 µM in assay [2]; 2.3 µM in assay [3].
Regarding `CC1=C(CO[C@@H]2O[C@H](CO)[C@@H](O[C@@H]3O[C@@H](C)[C@H](O)[C@@H](O)[C@H]3O)[C@H](O)[C@H]2O)C(=O)O[C@@H]([C@@H](C)[C@H]2CC[C@H]3[C@@H]4C[C@H]5O[C@]56[C@@H](O)C=CC(=O)[C@]6(C)[C@H]4CC[C@]23C)C1` [WITHALONGOLIDE H], the concentration for half-maximal inhibition (IC50) in the assay with SK-MEL-28 was above 10 µM; in assay [1], 8.7 µM; in the assay on B16-F10 it was above 10 µM; in assay [2] it was 8.1 µM; in assay [3] it was 8.2 µM.
Regarding `CC1=C(CO)C(=O)O[C@@H]([C@@H](C)[C@H]2CC[C@H]3[C@@H]4CC=C5C[C@@H](O[C@@H]6O[C@H](CO)[C@@H](O)[C@H](O)[C@H]6O)CC(=O)[C@]5(CO)[C@H]4CC[C@]23C)C1` [WITHALONGOLIDE I], the half-maximal inhibitory concentration (IC50) (in the assay on SK-MEL-28; in assay [1]; in the assay on B16-F10; in assay [2]; in assay [3]) was above 10 µM throughout.
In the case of `CC1=C(CO[C@@H]2O[C@H](CO)[C@@H](O)[C@H](O)[C@H]2O)C[C@H]([C@@H](C)[C@H]2CC[C@H]3[C@@H]4CC=C5C[C@@H](O)C[C@H](O)[C@]5(CO)[C@H]4CC[C@]23C)OC1=O` [WITHALONGOLIDE J], the IC50 (in the assay with SK-MEL-28; in assay [1]; in the assay with B16-F10; in assay [2]; in assay [3]) was above 10 µM in each case.
For `CC1=C(CO[C@@H]2O[C@H](CO)[C@@H](O)[C@H](O)[C@H]2O)C[C@H]([C@@H](C)[C@H]2CC[C@H]3[C@@H]4C[C@H](O)C5=C(C(=O)C[C@H](O)C5)[C@H]4CC[C@]23C)OC1=O` [WITHALONGOLIDE L], the IC50 (with SK-MEL-28; in assay [1]; in the assay with B16-F10; in assay [2]; in assay [3]) was above 10 µM throughout.
